≈ marks a conversion by molar mass, not a printed value. A value given as a limit tells only on which side of the number the result lay.

This experiment deals with Mycobacterium tuberculosis. Briefly: Antitubercular activity against Mycobacterium tuberculosis H37Rv by agar dilution method. Format: functional. The method, boiled down:
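Twofold serial dilutions of compound incorporated into Middlebrook 7H11 agar with OADC supplement, in duplicate wells, at final 12.5, 6.25, 3.125 and 1.56 µg/mL. A known CFU of H37Rv culture was spread on the agar surface, and plates were incubated at 37 °C in 5% CO2. MIC was taken as the lowest concentration giving complete inhibition of colonies.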

For the compound `COc1ccc(C(c2cccs2)c2ccccc2OCCN2CCCCCC2)cc1` (configuration not stated), the MIC – broadly, the least concentration at which growth counts as inhibited – was above 12.5 µg/mL. The figure for `COc1cccc(C(c2ccc(OCCN3CCCCCC3)cc2)c2cccs2)c1` (configuration not stated) is 3.12 µg/mL (≈ 7.4 µM); for `Clc1ccc(C(c2ccc(OCCN3CCOCC3)cc2)c2cccs2)cc1` (configuration not stated) it is 12.5 µg/mL (≈ 30.2 µM); for `COc1ccc(C(c2cccs2)c2ccccc2OCCN2CCCCC2)cc1` (configuration not stated) it is above 12.5 µg/mL. The value for `COc1ccc(C(c2ccc(OCC(O)CN3CCN(c4ccccn4)CC3)cc2)c2cccs2)cc1` (configuration not stated) was above 12.5 µg/mL.

In the case of `COc1ccc(C(c2ccc(OCCN3CCCCCC3)cc2)c2cccs2)cc1` (configuration not stated), inhibition of growth (MIC) required 12.5 µg/mL (≈ 29.6 µM). The compound `CSc1ccc(C(c2ccc(OCCN(C)C)cc2)c2cccs2)cc1` (configuration not stated) had an MIC above 12.5 µg/mL. The value for `COc1ccc(C(c2ccc(OCC(O)CN3CCCCC3)cc2)c2cccs2)cc1` (configuration not stated) was 12.5 µg/mL (≈ 28.6 µM). Compound `COc1ccc(C(c2ccc(OCC(O)CNCCCn3ccnc3)cc2)c2cccs2)cc1` (configuration not stated) registered an MIC above 12.5 µg/mL. As for `COc1ccc(C(c2ccc(OCCN(C)C)cc2)c2cccs2)cc1` (configuration not stated), the MIC worked out at 12.5 µg/mL (≈ 34 µM). `CCN(CC)CCCNCC(O)COc1ccc(C(c2ccc(OC)cc2)c2cccs2)cc1` (configuration not stated) displayed an MIC above 12.5 µg/mL. The value for `CO[C@H]1/C=C/O[C@@]2(C)Oc3c(C)c(O)c4c(O)c(c(/C=N/N5CCN(C)CC5)c(O)c4c3C2=O)NC(=O)/C(C)=C\C=C\[C@H](C)[C@H](O)[C@@H](C)[C@@H](O)[C@@H](C)[C@H](OC(C)=O)[C@@H]1C` [RIFAMPIN] was 0.1 µg/mL (≈ 0.122 µM); that for `CCN(CC)CCOc1ccc(C(c2cccc(OC)c2)c2cccs2)cc1` (configuration not stated) was 3.12 µg/mL (≈ 7.89 µM); that for `CSc1ccc(C(c2ccc(O)cc2)c2cccs2)cc1` (configuration not stated) was above 12.5 µg/mL. Turning to `CSc1ccc(C(c2ccc(OCCN3CCOCC3)cc2)c2cccs2)cc1` (configuration not stated), the minimum inhibitory concentration (MIC) was above 12.5 µg/mL. The value for `COc1cccc(C(c2ccc(OCCN3CCOCC3)cc2)c2cccs2)c1` (configuration not stated) was 12.5 µg/mL (≈ 30.5 µM). On to `COc1ccc(C(c2cccs2)c2ccccc2OCCN2CCCC2)cc1` (configuration not stated), for which the MIC is above 12.5 µg/mL.

In turn, `COc1ccc(C(c2ccc(O)cc2)c2cccs2)cc1` (configuration not stated) gave an MIC of 3.12 µg/mL (≈ 10.5 µM).

The compound `COc1ccc(C(c2ccc(OCCN3CCOCC3)cc2)c2cccs2)cc1` (configuration not stated) came in with an MIC above 12.5 µg/mL.

Regarding `CSc1ccc(C(c2ccc(OCCN3CCCCCC3)cc2)c2cccs2)cc1` (configuration not stated), the MIC was 3.12 µg/mL (≈ 7.13 µM). The figure for `COc1cccc(C(c2ccc(OCCN(C)C)cc2)c2cccs2)c1` (configuration not stated) is 12.5 µg/mL (≈ 34 µM). The figure for `COc1ccc(C(c2ccc(OCC(O)CNCCCN3CCOCC3)cc2)c2cccs2)cc1` (configuration not stated) is above 12.5 µg/mL. The figure for `COc1cccc(C(c2ccc(O)cc2)c2cccs2)c1` (configuration not stated) is above 12.5 µg/mL; for `CCN(CC)CCOc1ccccc1C(c1ccc(OC)cc1)c1cccs1` (configuration not stated) it is above 12.5 µg/mL; for `CN(C)CCOc1ccc(C(c2ccc(Cl)cc2)c2cccs2)cc1` (configuration not stated) it is 6.25 µg/mL (≈ 16.8 µM). Regarding `COc1ccc(C(c2cccs2)c2ccccc2OCCN(C)C)cc1` (configuration not stated), the MIC was above 12.5 µg/mL. The value for `COc1ccc(C(c2ccc(OCC(O)CN3CCCC3)cc2)c2cccs2)cc1` (configuration not stated) was above 12.5 µg/mL; that for `CCN(CC)CCOc1ccc(C(c2ccc(SC)cc2)c2cccs2)cc1` (configuration not stated) was 3.12 µg/mL (≈ 7.58 µM). The value for `COc1ccc(C(c2ccc(OCC(O)CN3CCN(C)CC3)cc2)c2cccs2)cc1` (configuration not stated) was above 12.5 µg/mL; that for `COc1ccc(C(c2ccc(OCC(O)CN3CCSCC3)cc2)c2cccs2)cc1` (configuration not stated) was above 12.5 µg/mL. `NNC(=O)c1ccncc1` [ISONIAZID] gave an MIC of 0.05 µg/mL (≈ 0.365 µM). In turn, `Oc1ccc(C(c2ccc(Cl)cc2)c2cccs2)cc1` (configuration not stated) registered an MIC above 12.5 µg/mL. In the case of `COc1ccc(C(c2ccc(OCC(O)CNCCc3ccc(OC)c(OC)c3)cc2)c2cccs2)cc1` (configuration not stated), the MIC is above 12.5 µg/mL. The compound `COc1ccc(C(c2ccc(OCC(O)CN3CCN(Cc4ccccc4)CC3)cc2)c2cccs2)cc1` (configuration not stated) registered an MIC above 12.5 µg/mL. As to `CCN(CC)CCOc1ccc(C(c2ccc(OC)cc2)c2cccs2)cc1` (configuration not stated), the MIC is 6.25 µg/mL (≈ 15.8 µM). `COc1ccc(C(c2ccc(OCC(O)CNC3CCCCC3)cc2)c2cccs2)cc1` (configuration not stated): the MIC is 12.5 µg/mL (≈ 27.7 µM). The figure for `CCN(CC)CCOc1ccc(C(c2ccc(Cl)cc2)c2cccs2)cc1` (configuration not stated) is 3.12 µg/mL (≈ 7.8 µM).

(Values after ChEMBL document CHEMBL1141577, “Thiophene containing triarylmethanes as antitubercular agents” (2008).)
